Screening results deposited in PubChem BioAssay by several laboratories.
Most compounds without a hit are left out; they make up all but 2% or so of the library.
TNF necrop inh: inhibitors of TNF-alpha triggered necroptosis, primary screen, cell-based, Jurkat FADD-/-, single concentration. Jurkat FADD-/- TNF necroptosis rescue, ATP luminescence, 24 h; 0 = TNF only, 100 = no-TNF cells. activation (protection from cell death), % at 10 µM. actives 0.068% (n = 220,000). AID 463075, 2010;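 active means activation, meaning protection from cell death, of at least 50% relative to plate controls; inactive means activation below 50%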;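 further: necroptosis triggered by 40 ng/mL TNF-alpha added together with compound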
RBBP9 inhibitor: human RBBP9 inhibitors, primary screen, biochemical, fluorescence polarization, FP-Rh probe, HTS; Serine hydrolase RBBP9 (Homo sapiens), O75884; recombinant RBBP9; inhibition, % at 7.94 µM; actives 0.2% (n = 220,000);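 active means inhibition above the campaign mean of all tested compounds plus 3 SD, cut at about 14% in these data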
Target sequence (O75884 whole entry, looked up): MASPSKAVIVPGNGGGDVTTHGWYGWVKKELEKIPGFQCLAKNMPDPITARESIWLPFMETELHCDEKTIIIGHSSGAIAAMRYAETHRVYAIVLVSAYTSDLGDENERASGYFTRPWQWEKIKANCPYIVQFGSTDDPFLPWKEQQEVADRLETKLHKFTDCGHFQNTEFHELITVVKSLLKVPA
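System: RBBP9 protein / Buffer or medium: Tris/NaCl buffer pH 8.0 with 0.1% Pluronic / Probe or stimulus: Serine-hydrolase probe FP-Rh, 375 nM pre-mixing / Dosing: 7.94 µM single dose, 0.794% DMSO / Times: enzyme-compound preincubation 30 min, then probe labeling 45 min, 25 °C / Technique: fluorescence polarization (mP), excitation 525 nm, emission 598 nm / Replication: singlicate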
PfM18AAP inh: PfM18AAP inhibitors, malaria aminopeptidase, primary screen, biochemical, QFRET, recombinant enzyme; actives 1.2% (n = 290,000); inhibition, % at 7.35 µM; H-Glu-NHMec fluorogenic cleavage;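 active means inhibition above the campaign mean inhibition over all tested compounds plus 3 SD, cut at about 28% in these data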
Tb hexokinase: Trypanosoma brucei hexokinase 1 inhibitors, primary screen, biochemical, G6PDH-coupled NADH absorbance, MLSCN library; recombinant TbHK1, G6PDH-coupled NADH A340; inhibition, % at 10 µM; actives 0.11% (n = 220,000); AID 1430, 2008;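 active means inhibition of 50% or more in the single-dose primary screen; inactive means inhibition below 50%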
L929 necroptosis: inhibitors of zVAD-triggered necroptosis, primary screen, L929 cells; L929 zVAD necroptosis rescue, ATP luminescence, 24 h; with zVAD 60 µM; viability rescue, % at 10 µM; actives 0.38% (n = 220,000); AID 1377, 2008;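 active means activation, scaled between plate controls, above about 75%, limit read from the data; inactive means activation under that limit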
Hep lipid drop: inhibitors of hepatocyte lipid droplet formation, primary screen, imaging, high-throughput imaging, BODIPY stain; actives 0.4% (n = 240,000); inhibition, % at 6.5 µM; AML12 mouse hepatocytes, oleate lipid droplets;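 active means lipid droplet intensity inhibited by at least 50%, with more than 500 cells counted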
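System: AML12 hepatocytes (mouse). Probe or stimulus: oleic acid at 100 µM to induce lipid droplet formation. Times: overnight treatment with compound plus oleate. Detection: Image-based BODIPY and DAPI two-channel analysis. Evaluation: percent inhibition of filter-corrected integrated lipid droplet intensity per well.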
A number is an active result; - = inactive; . = no result shown.

SMILES | TNF necrop inh | RBBP9 inhibitor | PfM18AAP inh | Tb hexokinase | L929 necroptosis | Hep lipid drop
CC[n+]1c(/C=C/Nc2ccccc2)sc2ccccc21 | - | - | 30.4 | - | - | .
COCC(=O)n1nc(NCc2ccc(OC)cc2)nc1NCc1ccc(OC)cc1 | - | - | 28 | - | - | -
CCc1ccc(/C=C/C(=O)c2cc(Br)ccc(=O)c2O)cc1 | - | - | 60 | - | - | -
CC(Sc1nnc(NCc2ccccc2)s1)C(=O)Nc1ccc2c(c1)C(=O)c1ccccc1C2=O (stereo unspecified) | 80 | - | - | - | - | -
COCCCn1c(-c2ccc(OC)cc2)nc2c1c(=O)[nH]c(=O)n2Cc1ccccc1 | . | . | - | . | . | -
COC(C(=O)Nc1ccc(Cl)cc1C)c1ccccc1 (stereo unspecified) | 97 | - | - | - | - | -
N#CC1=C(N)SC(N)=C(C#N)C1CCc1ccccc1 | - | - | - | - | - | -
O=C(NCc1n[nH]c(=S)n1-c1ccccc1)c1cccs1 | - | - | 28 | - | - | -
O=C1NN(c2ccccc2)C(=O)/C1=C\c1ccc2c(c1)OCO2 | . | . | 29 | . | . | -
Cc1[nH]n(-c2ccccc2)c(=O)c1N=Nc1ccccc1 | - | - | - | - | - | 54
CN1CCN(S(=O)(=O)c2cccs2)CC1 | - | - | - | - | - | -
O=C(NCCC(=O)N1CCC2(CC1)NCCc1[nH]cnc12)c1ccc(F)c(F)c1 | . | . | - | . | . | -
COc1ccc(N2CCN(c3ccnc4cc(Cl)ccc34)CC2)cc1 | . | . | - | . | . | -
O=C1c2c(O)cc(O)cc2O[C@H](c2ccc(O)c(O)c2)[C@H]1O | . | - | 79 | . | . | .
COCCNC(=O)c1ccc2c(c1)ncn2-c1ccc(F)c(F)c1 | - | - | - | - | 75.2 | .
CN(Cc1ccccc1)c1nc(-c2cccc([N+](=O)[O-])c2)nc2ccccc12 | - | - | - | - | - | -
O=C(Nc1nccs1)C(Br)C(Br)c1ccccc1 (stereo unspecified) | . | . | 30.6 | . | . | -
COc1ccc(CNc2nc(NCc3ccc(OC)cc3)n(S(C)(=O)=O)n2)cc1 | - | - | - | - | - | -
COCCn1nnnc1C(c1cc2cc(OC)c(OC)cc2[nH]c1=O)N1CCN(c2ccc(O)cc2)CC1 (stereo unspecified) | - | - | 28.3 | - | - | -
Cc1ccccc1NC(=O)/C=C1\SC(=O)NC1=O | - | - | - | - | - | -
CCOc1ccc(N)c(SSc2cc(OCC)ccc2N)c1 | . | . | 43.3 | . | . | -
O=C(O)c1ccc(N2CC3CC(C2)c2cccc(=O)n2C3)c(NS(=O)(=O)c2cccc(C(F)(F)F)c2)c1 (stereo unspecified) | - | - | - | - | - | -
O=c1[nH]c2cc3c(cc2cc1CN(Cc1cccs1)Cc1nnnn1Cc1ccco1)OCCO3 | - | - | 31 | - | - | .
Oc1ccc(O)c2c1C1c3ccccc3C2c2ccccc21 | . | . | 81.2 | . | . | -
S=C(NCc1ccccc1)NN1CCOCC1 | - | - | - | - | - | -
SMILES | TNF necrop inh | RBBP9 inhibitor | PfM18AAP inh | Tb hexokinase | L929 necroptosis | Hep lipid drop
C[C@@H]1O[C@@H](OC[C@H]2O[C@@H](Oc3c(-c4ccc(O)c(O)c4)oc4cc(O)cc(O)c4c3=O)[C@H](O)[C@@H](O)[C@@H]2O)[C@H](O)[C@H](O)[C@H]1O | . | - | 64 | . | . | -
CC(C)(C)NC(=O)C1Cc2ccccc2CN1C(=O)Nc1ccccc1Cl (stereo unspecified) | - | - | - | - | - | .
O=C1CCCC2=C1C(c1ccccc1)CC(=O)N2c1ccc(F)cc1F (stereo unspecified) | - | - | - | - | - | -
O=C(Cc1ccccc1)Nc1cccc(C(=O)O)c1O | - | - | - | - | - | -
CCOC(=O)c1nc2sc3c(c2c(=O)[nH]1)CCCC3 | - | - | - | - | - | -
CCn1c(SC(C)C(=O)OC)nnc1-c1c[nH]c2ccccc12 (stereo unspecified) | - | - | - | - | - | .
O=C(CS(=O)(=O)c1ccccc1)c1cc2ccccc2oc1=O | . | . | - | . | . | -
COc1cc(/C=N/N=C/c2cc(OC)c(O)c(OC)c2)cc(OC)c1O | - | - | 30.1 | - | - | -
Cc1nnsc1C(=O)NNc1ccc(C(C)(C)C)cc1 | - | - | 29 | - | - | -
CC(C)[C@H](NC(=O)c1c(F)cccc1F)C(=O)Nc1cccc(Br)c1 | . | . | - | . | . | -
O=C(Cc1c(F)cccc1Cl)NCCCn1ccnc1 | - | - | 28.4 | - | - | .
CC(C(=O)Nc1cc([N+](=O)[O-])ccc1Cl)N1CCN(c2ccc(O)cc2)CC1 (stereo unspecified) | - | - | 29 | - | - | -
Cc1cccn2c(=O)c3cc(C(=O)NCc4ccco4)c(=N)n(CCOCCO)c3nc12 | - | - | 28.9 | - | - | .
Cc1ccc(/C=C/C(=O)NN2CCN(C)CC2)cc1 | . | . | - | . | . | -
Cc1cc(C(=O)Nc2ncn(Cc3ccc(F)cc3)n2)ccc1[N+](=O)[O-] | - | - | 31 | - | - | -
O=C1c2c(O)cc(O)cc2O[C@H](c2ccc(O)c(O)c2)[C@@H]1O | . | - | 82 | . | . | -
CCOC(=O)CC1C(=O)NCCN1S(=O)(=O)c1ccc(NC(C)=O)cc1 (stereo unspecified) | . | . | 28 | . | . | -
Cc1[nH]c(=S)[nH]c(=O)c1Cc1ccccc1 | - | - | 31 | - | - | .
COc1ccc(CCC(=O)O)cc1OC | - | - | - | - | - | -
CCOC(=O)Nc1ccc(NS(=O)(=O)c2ccc(C)cc2)cc1 | - | - | - | - | - | -
Cc1[nH]c(=O)[nH]c(=O)c1S(=O)(=O)Nc1cccc(C(F)(F)F)c1 | . | . | - | . | . | -
O=C1/C(=C/c2ccc(Cl)cc2)SC(=S)N1CCC(=O)N1CCCCC1CCO (stereo unspecified) | . | . | - | . | . | -
N#Cc1c(NC(=S)NC(=O)c2ccccc2)sc2c1CCN(CCc1ccccc1)C2 | - | - | - | - | - | -
Oc1ccc2ccccc2c1C1Nc2cccc3cccc(c23)N1 | - | - | - | - | - | -
